Activity calls are given as the source filed them. The rule behind the calls is not given here.
How the values were obtained:
[1] = Selectivity index, ratio of CC50 for human MT4 cells to EC50 for wild type Human immunodeficieny virus 1 3B infected in human MT4 cells; type: toxicity, cell-based; details: read-out: Ratio CC50/EC50
How it was run: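 SI is CC₅₀ in mock-infected MT-4 cells divided by EC₅₀ against HIV-1 IIIB, both from 5-day MTT assays in triplicate wells.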

[2] = tested on: Human immunodeficiency virus 1; experiment: Antiviral activity against wild type Human immunodeficiency virus 1 3B infected in human MT4 cells assessed as protection against virus-induced cytotoxicity after 5 days by MTT assay; type: functional, organism-based; details: MT4, 120 h
How it was run: (§1)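 MT-4 cells, spun 5 min at 1000 rpm, were resuspended at 6 × 10⁵ cells/mL and infected with HIV-1 IIIB or HIV-2 ROD. Compounds were added at the start in serial fivefold dilutions, in triplicate wells. Viability was read by MTT reduction at 540 and 690 nm five days post-infection. EC₅₀ is the concentration giving 50% protection from viral cytopathic effect, using the median OD of three wells.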

[3] = Cytotoxic activity against human MT4 cells assessed as viability of mock-infected cells after 5 days by MTT assay; type: cell-based
How it was run: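 Mock-infected, exponentially growing MT-4 cells (6 × 10⁵ cells/mL) were exposed to serial fivefold compound dilutions in triplicate wells. After 5 days, viability was read by MTT formazan absorbance at 540 and 690 nm. CC₅₀ is the concentration that lowered OD540 of the mock-infected control by 50%, using the median OD of three wells.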

[4] = tested on: Human immunodeficiency virus 2; experiment: Antiviral activity against wild type Human immunodeficiency virus 2 ROD infected in human MT4 cells assessed as protection against virus-induced cytotoxicity after 5 days by MTT assay; type: functional, organism-based; details: Human immunodeficiency virus 2, ISOLATE ROD, MT4, 120 h; how it was run: as §1
[5] = tested on: Human immunodeficiency virus 2; experiment: Antiviral activity against Human immunodeficiency virus 2 ROD infected in human MT4 cells assessed as inhibition of viral replication; type: functional, organism-based; details: ISOLATE ROD; how it was run: as §1

Row | Structure (SMILES) | selectivity ratio [1] | EC50 [2] | CC50 at 120 h [3] | EC50 [4] | inhibition [5]
1 | O=C(CSc1nc(CN2CCCc3ccccc32)cc(=O)[nH]1)c1ccc(F)cc1 | 5 | 29.6 µM | 136 µM | > 136 µM | inactive
2 | CCc1c(CN2CCCc3ccccc32)nc(SCC(=O)c2ccc([N+](=O)[O-])cc2)[nH]c1=O | 56 | 1.98 µM | 111 µM | > 111 µM | inactive
3 | Cc1ccc(CSc2nc(CN3CCCc4ccccc43)cc(=O)[nH]2)cc1 | < 1 | > 64.3 µM | 64.3 µM | > 64.3 µM | inactive
4 | Cc1ccc(C(=O)CSc2nc(CN3CCCc4ccccc43)cc(=O)[nH]2)cc1 | 6 | 28 µM | 156 µM | > 156 µM | inactive
5 | CCc1c(CN2CCCc3ccccc32)nc(SCc2ccc(C#N)cc2)[nH]c1=O | 125 | 0.48 µM | 59.7 µM | > 59.7 µM | inactive
6 | O=C(CSc1nc(CN2CCCc3ccccc32)cc(=O)[nH]1)c1ccc(Cl)cc1 | < 1 | > 75.6 µM | 75.6 µM | > 75.6 µM | inactive
7 | O=c1cc(CN2CCCc3ccccc32)nc(SCc2ccc(F)cc2)[nH]1 | 6 | 29.7 µM | 182 µM | > 182 µM | inactive
8 | Cc1c(CN2CCCc3ccccc32)nc(SCC(=O)c2ccc(Cl)cc2)[nH]c1=O | 19 | 2.16 µM | 42.1 µM | > 42.1 µM | inactive
9 | Cc1c(CN2CCCc3ccccc32)nc(SCC(=O)c2ccc(F)cc2)[nH]c1=O | 34 | 0.46 µM | 15.4 µM | > 15.4 µM | inactive
10 | COc1ccc(C(=O)CSc2nc(CN3CCCc4ccccc43)c(C)c(=O)[nH]2)cc1 | 144 | 0.42 µM | 60.7 µM | > 60.7 µM | inactive
11 | Cc1c(CN2CCCc3ccccc32)nc(SCC(=O)c2ccc(C#N)cc2)[nH]c1=O | 6 | 7.35 µM | 44.5 µM | > 44.5 µM | inactive
12 | Cc1c(CN2CCCc3ccccc32)nc(SCc2ccc(Cl)cc2)[nH]c1=O | ≤ 29 | ≥ 2.25 µM | 65.5 µM | > 65.5 µM | inactive
13 | CCc1c(CN2CCCc3ccccc32)nc(SCC(=O)c2ccc(C#N)cc2)[nH]c1=O | 109 | 1.06 µM | 115 µM | > 115 µM | inactive
14 | CCc1c(CN2CCCc3ccccc32)nc(SCC(=O)c2ccc(Cl)cc2)[nH]c1=O | 249 | 1.01 µM | 275 µM | > 275 µM | inactive
15 | Cc1c(CN2CCCc3ccccc32)nc(SCc2ccc(F)cc2)[nH]c1=O | < 1 | > 8.67 µM | 8.67 µM | > 8.67 µM | inactive
16 | O=c1cc(CN2CCCc3ccccc32)nc(SCc2ccccc2)[nH]1 | ≤ 3 | ≥ 32.2 µM | 94.2 µM | > 94.2 µM | inactive
17 | Cc1c(CN2CCCc3ccccc32)nc(SCc2ccc([N+](=O)[O-])cc2)[nH]c1=O | 41 | 1.88 µM | 76.9 µM | > 76.9 µM | inactive
18 | N#Cc1ccc(CSc2nc(CN3CCCc4ccccc43)cc(=O)[nH]2)cc1 | ≤ 2 | ≥ 43 µM | 86.8 µM | > 86.8 µM | inactive

Row | Structure (SMILES) | selectivity ratio [1] | EC50 [2] | CC50 at 120 h [3] | EC50 [4] | inhibition [5]
19 | Cc1cn([C@H]2C[C@H](N=[N+]=[N-])[C@@H](CO)O2)c(=O)[nH]c1=O [ZIDOVUDINE] | > 6190 |  | > 93.5 µM |  | 
20 | O=C1Nc2ccc(Cl)cc2[C@@](C#CC2CC2)(C(F)(F)F)O1 [EFAVIRENZ] | > 1430 |  | > 6.34 µM |  | 
21 | O=C(CSc1nc(CN2CCCc3ccccc32)cc(=O)[nH]1)c1ccccc1 | 6 | 24.6 µM | 153 µM | > 153 µM | inactive
22 | Cc1c(CN2CCCc3ccccc32)nc(SCc2ccc(C#N)cc2)[nH]c1=O | 7 | 1.78 µM | 13 µM | > 13 µM | inactive
23 | CC(C)Nc1cccnc1N1CCN(C(=O)c2cc3cc(NS(C)(=O)=O)ccc3[nH]2)CC1 [DELAVIRDINE] | > 12 |  | > 3.83 µM |  | 
24 | Cc1c(CN2CCCc3ccccc32)nc(SCC(=O)c2ccc([N+](=O)[O-])cc2)[nH]c1=O | ≤ 8 | ≥ 3.13 µM | 23.7 µM | > 23.7 µM | inactive
25 | COc1ccc(CSc2nc(CN3CCCc4ccccc43)cc(=O)[nH]2)cc1 | 7 | 25.1 µM | 181 µM | > 181 µM | inactive
26 | CCc1c(CN2CCCc3ccccc32)nc(SCc2ccc(Cl)cc2)[nH]c1=O | ≤ 25 | ≥ 5.42 µM | 135 µM | > 135 µM | inactive
27 | Cc1c(CN2CCCc3ccccc32)nc(SCC(=O)c2ccccc2)[nH]c1=O | 31 | 0.39 µM | 12.2 µM | > 12.2 µM | inactive
28 | CCc1c(CN2CCCc3ccccc32)nc(SCc2ccc(OC)cc2)[nH]c1=O | 244 | 0.59 µM | 147 µM | > 147 µM | inactive
29 | Cc1ccc(CSc2nc(CN3CCCc4ccccc43)c(C)c(=O)[nH]2)cc1 | ≤ 1 | ≥ 86.2 µM | ≥ 86.2 µM | > 86.2 µM | inactive
30 | N#Cc1ccc(C(=O)CSc2nc(CN3CCCc4ccccc43)cc(=O)[nH]2)cc1 | > 1 | > 197 µM | > 197 µM | > 197 µM | inactive
31 | Cc1c(CN2CCCc3ccccc32)nc(SCc2ccccc2)[nH]c1=O | < 1 | > 6.69 µM | 6.69 µM | > 6.69 µM | inactive
32 | COc1ccc(CSc2nc(CN3CCCc4ccccc43)c(C)c(=O)[nH]2)cc1 | 93 | 0.64 µM | 59.6 µM | > 59.6 µM | inactive
33 | CCc1c(CN2CCCc3ccccc32)nc(SCc2ccc([N+](=O)[O-])cc2)[nH]c1=O | 188 | 1.03 µM | 195 µM | > 195 µM | inactive
34 | COc1ccc(C(=O)CSc2nc(CN3CCCc4ccccc43)cc(=O)[nH]2)cc1 | 7 | 24 µM | 160 µM | > 160 µM | inactive
35 | Cc1ccnc2c1NC(=O)c1cccnc1N2C1CC1 [NEVIRAPINE] |  |  | > 15 µM |  | 

— ChEMBL document CHEMBL1806391, “Synthesis and biological evaluation of novel 5-alkyl-2-arylthio-6-((3,4-dihydroquinolin-1(2H)-yl)methyl)pyrimidin-4(3H)-ones as potent non-nucleoside HIV-1 reverse transcriptase inhibitors” (Bioorg Med Chem, 2011)
